What was measured:
[1] = Intrinsic clearance in human hepatocytes assessed per million cells at 1 uM measured after 2 to 60 mins by LC-MS/MS analysis; type: ADME, cell-based, Hepatocyte; conditions: read-out: CLH
[2] = Passive apparent permeability across apical to basolateral side in human Caco2 cells at pH 6.5; type: ADME, cell-based; conditions: Caco-2, pH 6.5
Procedure, shortened: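 Passive permeability across Caco-2 monolayers, measured in the A to B direction at pH 6.5.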

[3] = Mutagenicity in Salmonella typhimurium TA98 in absence of rat S9 fraction by Ames test; type: toxicity; conditions: salmonella enterica subsp. enterica serovar typhimurium
Procedure, shortened: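 Ames bacterial mutagenicity test in S. typhimurium TA98 and TA100. Run with and without metabolic activation by rat S9 fraction.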

Cytochrome P450 2C8 = biological target: T1, Cytochrome P450 2C8 (Homo sapiens, UniProt P10632); assay: Inhibition of recombinant human CYP2C8 expressed in Escherichia coli using luciferin-ME as substrate by fluorescence assay; type: ADME
T1 sequence (P10632 whole entry): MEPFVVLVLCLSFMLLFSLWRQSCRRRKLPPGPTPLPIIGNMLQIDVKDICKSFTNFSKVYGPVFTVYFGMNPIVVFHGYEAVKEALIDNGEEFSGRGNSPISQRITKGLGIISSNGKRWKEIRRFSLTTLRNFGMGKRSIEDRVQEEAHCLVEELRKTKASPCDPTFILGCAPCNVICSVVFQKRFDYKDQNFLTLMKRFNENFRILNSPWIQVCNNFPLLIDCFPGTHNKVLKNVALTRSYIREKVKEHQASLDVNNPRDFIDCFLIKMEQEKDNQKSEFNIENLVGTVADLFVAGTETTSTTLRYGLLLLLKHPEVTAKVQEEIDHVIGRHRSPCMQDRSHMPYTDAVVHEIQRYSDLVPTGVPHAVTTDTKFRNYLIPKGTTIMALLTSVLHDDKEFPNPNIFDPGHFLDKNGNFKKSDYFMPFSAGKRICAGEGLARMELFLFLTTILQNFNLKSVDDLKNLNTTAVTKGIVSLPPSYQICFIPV

Cytochrome P450 2C19 = Cytochrome P450 2C19 (Homo sapiens, UniProt P33261); assay: Inhibition of recombinant human CYP2C19 expressed in Escherichia coli using CEC as substrate by fluorescence assay; type: ADME
Sequence of Cytochrome P450 2C19 (P33261 whole entry): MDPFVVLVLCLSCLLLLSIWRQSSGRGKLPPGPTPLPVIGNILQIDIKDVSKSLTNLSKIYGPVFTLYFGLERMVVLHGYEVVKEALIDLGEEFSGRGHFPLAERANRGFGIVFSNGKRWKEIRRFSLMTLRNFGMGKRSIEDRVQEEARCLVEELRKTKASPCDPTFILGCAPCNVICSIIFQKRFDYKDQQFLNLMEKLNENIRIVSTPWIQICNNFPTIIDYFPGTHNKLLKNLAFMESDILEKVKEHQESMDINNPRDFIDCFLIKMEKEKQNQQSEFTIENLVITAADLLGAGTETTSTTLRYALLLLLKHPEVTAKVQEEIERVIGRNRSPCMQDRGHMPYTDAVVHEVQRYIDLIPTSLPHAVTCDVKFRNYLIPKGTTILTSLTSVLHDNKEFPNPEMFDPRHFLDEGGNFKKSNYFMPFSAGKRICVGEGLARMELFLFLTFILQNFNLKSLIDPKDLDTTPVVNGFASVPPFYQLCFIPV

Cytochrome P450 2D6 = Cytochrome P450 2D6 (Homo sapiens, UniProt P10635); assay: Inhibition of recombinant human CYP2D6 expressed in Escherichia coli using MAMC as substrate by fluorescence assay; type: ADME
Sequence of Cytochrome P450 2D6 (P10635 whole entry): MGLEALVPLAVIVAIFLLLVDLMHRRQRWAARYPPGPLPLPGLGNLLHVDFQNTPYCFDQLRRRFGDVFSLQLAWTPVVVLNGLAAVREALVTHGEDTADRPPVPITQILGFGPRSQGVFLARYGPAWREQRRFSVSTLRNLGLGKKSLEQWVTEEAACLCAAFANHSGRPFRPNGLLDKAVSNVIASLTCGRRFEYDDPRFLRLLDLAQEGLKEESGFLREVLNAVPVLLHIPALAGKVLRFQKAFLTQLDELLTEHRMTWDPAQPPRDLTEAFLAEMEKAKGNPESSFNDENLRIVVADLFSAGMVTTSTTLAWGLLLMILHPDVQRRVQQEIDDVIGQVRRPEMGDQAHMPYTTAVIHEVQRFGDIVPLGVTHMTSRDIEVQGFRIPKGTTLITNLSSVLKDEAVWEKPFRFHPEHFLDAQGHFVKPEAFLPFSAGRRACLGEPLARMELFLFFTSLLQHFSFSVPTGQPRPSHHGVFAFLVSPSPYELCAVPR

Cytochrome P450 3A4 = Cytochrome P450 3A4 (Homo sapiens, UniProt P08684); assay: Inhibition of recombinant human CYP3A4 expressed in Escherichia coli using BFC as substrate by fluorescence assay; type: ADME
Sequence of Cytochrome P450 3A4 (P08684 whole entry): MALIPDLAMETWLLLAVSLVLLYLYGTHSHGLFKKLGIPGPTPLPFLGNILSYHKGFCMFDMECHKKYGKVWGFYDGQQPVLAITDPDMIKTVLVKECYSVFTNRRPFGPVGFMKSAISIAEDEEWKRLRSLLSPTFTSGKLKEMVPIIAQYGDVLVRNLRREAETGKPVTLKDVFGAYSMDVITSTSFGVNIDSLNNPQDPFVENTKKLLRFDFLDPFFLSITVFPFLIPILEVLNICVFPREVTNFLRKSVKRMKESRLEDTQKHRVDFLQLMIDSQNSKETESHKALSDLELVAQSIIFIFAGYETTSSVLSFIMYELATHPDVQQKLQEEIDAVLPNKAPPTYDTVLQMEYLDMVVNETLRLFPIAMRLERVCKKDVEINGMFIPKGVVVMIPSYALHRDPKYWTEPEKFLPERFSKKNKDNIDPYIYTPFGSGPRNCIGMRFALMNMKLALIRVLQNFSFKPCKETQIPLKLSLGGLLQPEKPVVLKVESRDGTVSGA

[4] = Protein binding in Sprague-Dawley rat plasma assessed as unbound fraction by equilibrium dialysis method; type: ADME, cell-free
[5] = biological target: T2, Aryl hydrocarbon receptor (Homo sapiens, UniProt P35869); assay: Agonist activity at AhR in human HepG2 cells assessed as induction of CYP1A1 activity at 0.001 to 30 uM measured after 24 hrs by immunocytochemistry analysis; type: ADME, cell-based; conditions: hepg2, 24 h
T2 sequence (P35869 whole entry): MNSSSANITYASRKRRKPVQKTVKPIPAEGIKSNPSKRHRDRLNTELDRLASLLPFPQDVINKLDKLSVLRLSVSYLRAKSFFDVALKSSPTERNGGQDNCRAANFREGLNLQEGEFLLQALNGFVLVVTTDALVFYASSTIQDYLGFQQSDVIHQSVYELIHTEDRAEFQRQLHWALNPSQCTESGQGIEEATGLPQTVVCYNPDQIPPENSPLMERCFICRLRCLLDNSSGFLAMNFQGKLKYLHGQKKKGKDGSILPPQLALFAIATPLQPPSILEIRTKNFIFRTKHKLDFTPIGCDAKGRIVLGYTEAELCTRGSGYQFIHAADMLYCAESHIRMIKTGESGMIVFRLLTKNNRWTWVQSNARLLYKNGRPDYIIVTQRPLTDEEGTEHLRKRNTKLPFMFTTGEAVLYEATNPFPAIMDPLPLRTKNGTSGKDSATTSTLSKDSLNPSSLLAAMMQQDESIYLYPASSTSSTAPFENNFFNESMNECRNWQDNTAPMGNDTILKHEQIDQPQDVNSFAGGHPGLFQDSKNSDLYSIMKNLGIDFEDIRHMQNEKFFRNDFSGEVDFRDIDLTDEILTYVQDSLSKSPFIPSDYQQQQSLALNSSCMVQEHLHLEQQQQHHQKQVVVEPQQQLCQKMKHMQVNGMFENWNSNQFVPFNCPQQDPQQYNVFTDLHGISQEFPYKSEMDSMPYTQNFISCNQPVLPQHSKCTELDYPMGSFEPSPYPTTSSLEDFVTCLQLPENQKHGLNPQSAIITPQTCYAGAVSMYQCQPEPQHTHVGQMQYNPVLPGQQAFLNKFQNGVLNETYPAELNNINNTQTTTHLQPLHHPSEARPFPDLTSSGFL

[6] = Inhibition of phospholipidosis in rat H42EC3 cells assessed as reduction in NBD-PE accumulation by SYTOX orange staining-based high content imaging analysis; type: cell-based
[7] = biological target: Voltage-gated inwardly rectifying potassium channel KCNH2 (Homo sapiens, UniProt Q12809); assay: Inhibition of human ERG by Ion-work assay
Sequence of Voltage-gated inwardly rectifying potassium channel KCNH2 (Q12809 whole entry): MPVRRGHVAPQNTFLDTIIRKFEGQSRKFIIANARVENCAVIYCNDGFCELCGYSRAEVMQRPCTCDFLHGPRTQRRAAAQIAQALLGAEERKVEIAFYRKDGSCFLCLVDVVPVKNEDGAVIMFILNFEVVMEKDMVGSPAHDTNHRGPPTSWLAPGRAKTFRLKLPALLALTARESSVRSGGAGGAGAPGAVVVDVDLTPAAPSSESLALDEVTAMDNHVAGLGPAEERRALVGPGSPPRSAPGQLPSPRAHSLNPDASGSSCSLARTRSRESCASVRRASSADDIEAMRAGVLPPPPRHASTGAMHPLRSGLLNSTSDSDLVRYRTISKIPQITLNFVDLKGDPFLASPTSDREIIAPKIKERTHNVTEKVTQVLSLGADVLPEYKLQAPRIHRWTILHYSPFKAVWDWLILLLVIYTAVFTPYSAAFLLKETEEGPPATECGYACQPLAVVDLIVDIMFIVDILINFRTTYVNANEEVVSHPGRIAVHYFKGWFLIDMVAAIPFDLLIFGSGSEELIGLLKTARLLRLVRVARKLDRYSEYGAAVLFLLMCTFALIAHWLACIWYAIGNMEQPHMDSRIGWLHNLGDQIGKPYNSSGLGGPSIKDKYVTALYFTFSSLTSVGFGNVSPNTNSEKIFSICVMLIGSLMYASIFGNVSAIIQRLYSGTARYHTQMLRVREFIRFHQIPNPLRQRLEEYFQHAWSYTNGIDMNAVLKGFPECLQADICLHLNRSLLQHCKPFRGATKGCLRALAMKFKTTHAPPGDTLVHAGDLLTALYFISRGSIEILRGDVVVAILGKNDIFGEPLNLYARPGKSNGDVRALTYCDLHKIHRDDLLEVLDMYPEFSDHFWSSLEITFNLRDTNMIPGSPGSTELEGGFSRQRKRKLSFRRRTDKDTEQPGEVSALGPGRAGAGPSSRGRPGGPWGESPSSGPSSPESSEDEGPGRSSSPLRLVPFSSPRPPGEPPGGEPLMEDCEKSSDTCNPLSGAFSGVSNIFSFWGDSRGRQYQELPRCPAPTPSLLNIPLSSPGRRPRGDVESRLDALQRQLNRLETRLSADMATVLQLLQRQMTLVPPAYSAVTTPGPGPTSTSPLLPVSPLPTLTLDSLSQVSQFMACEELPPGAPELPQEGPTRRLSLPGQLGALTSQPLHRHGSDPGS

[8] = biological target: T3, Potassium voltage-gated channel subfamily KQT member 1 (Homo sapiens, UniProt P51787); assay: Inhibition of human Kv7.1 by Ion-work electrophysiology assay
T3 sequence (P51787 whole entry): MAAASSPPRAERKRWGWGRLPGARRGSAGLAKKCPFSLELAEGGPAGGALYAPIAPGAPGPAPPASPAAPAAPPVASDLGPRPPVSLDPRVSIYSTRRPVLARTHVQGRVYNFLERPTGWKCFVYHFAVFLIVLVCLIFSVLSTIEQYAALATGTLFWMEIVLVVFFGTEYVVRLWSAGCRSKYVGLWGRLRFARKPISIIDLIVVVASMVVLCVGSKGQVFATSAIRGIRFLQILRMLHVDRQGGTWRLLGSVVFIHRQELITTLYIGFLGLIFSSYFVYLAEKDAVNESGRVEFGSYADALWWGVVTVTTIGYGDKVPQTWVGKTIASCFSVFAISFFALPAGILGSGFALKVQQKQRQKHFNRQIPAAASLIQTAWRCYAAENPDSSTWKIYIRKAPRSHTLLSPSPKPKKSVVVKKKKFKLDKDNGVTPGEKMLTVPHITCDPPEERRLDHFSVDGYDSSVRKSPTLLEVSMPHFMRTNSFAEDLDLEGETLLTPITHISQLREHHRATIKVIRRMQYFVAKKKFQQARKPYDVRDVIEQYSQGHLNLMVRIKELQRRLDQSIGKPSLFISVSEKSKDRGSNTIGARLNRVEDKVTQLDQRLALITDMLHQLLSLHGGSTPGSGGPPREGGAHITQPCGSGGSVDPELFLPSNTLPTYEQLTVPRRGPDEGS

[9] = Cardiotoxicity in anesthetized Beagle dog assessed as effect on heart rate administered for 2 days as 45 mins iv infusion followed by compound washout and subsequent adrenaline dosing for 2 days as 10 mins iv infusion; type: toxicity, organism-based, Canis lupus familiaris; conditions: in vivo
[10] = Cardiotoxicity in anesthetized Beagle dog assessed as effect on cardiac contractility administered for 2 days as 45 mins iv infusion followed by compound washout and subsequent adrenaline dosing for 2 days as 10 mins iv infusion; type: toxicity, organism-based, Canis lupus familiaris; conditions: in vivo

| SMILES | hepatocyte CLint at 1 µM [1] [µL/min/1e6 cells] | Papp A→B [2] [×10⁻⁶ cm/s] | Activity [3] | IC50 (Cytochrome P450 2C8) [µM] | IC50 (Cytochrome P450 2C19) [µM] | IC50 (Cytochrome P450 2D6) [µM] | IC50 (Cytochrome P450 3A4) [µM] | fraction unbound [4] | Activity [5] | inhibition (INH) [6] | IC50 [7] [µM] | IC50 [8] [µM] | Activity [9] | Activity [10] |
| --- | --- | --- | --- | --- | --- | --- | --- | --- | --- | --- | --- | --- | --- | --- |
| Cc1cc(-c2ccc(C(=O)[C@@H]3CCCC[C@H]3C(=O)Nc3cnn4c3C(=O)NCC4)cc2)[nH]n1 | 4.2 | 3.7 | Non-Toxic | > 20 | > 20 | > 20 | > 20 | 0.024 | Not Active | Non-Toxic | > 33 | > 33 | Non-Toxic | Non-Toxic |
| Cc1cc(-c2ccc(C(=O)[C@@H]3CCCC[C@H]3C(=O)Nc3cnn(C)c3C(=O)NOC(C)(C)C)cc2)[nH]n1 | 6 | 14.7 | Non-Toxic | > 20 | > 20 | > 20 | > 20 | < 0.0004 | Not Active | Non-Toxic | > 33 | > 33 | Toxic | Toxic |
| Cc1cc(-c2ccc(C(=O)[C@@H]3CCCC[C@H]3C(=O)Nc3cnn(C)c3S(N)(=O)=O)cc2)[nH]n1 | 4.9 | 9 | Non-Toxic | > 20 | > 20 | > 20 | > 20 | 0.014 | Not Active | Non-Toxic | > 33 | > 33 | Non-Toxic | Non-Toxic |

Reference: ChEMBL document CHEMBL4393654, “Discovery and Early Clinical Development of an Inhibitor of 5-Lipoxygenase Activating Protein (AZD5718) for Treatment of Coronary Artery Disease” (J Med Chem, 2019)
